Results from ChEMBL document CHEMBL4393672, “High affinity CXCR4 inhibitors generated by linking low affinity peptides” (Eur J Med Chem, 2019).
Active and inactive are the calls of the source. The calls are words filed in the database; no cut-off is given here. Residues, ends and D or L forms follow the SMILES beside them.

Tests used:
[1] = test system: Human immunodeficiency virus 1; experiment: Antiviral activity against Human immunodeficiency virus 1 NL4-3 infected in human PBMC cells assessed as reduction in intracellular p24 level at 100 nM preincubated with cells 2 hrs followed by viral infection and measured after 24 hrs by ELISA; format: functional
How it was run: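 PBMCs from healthy donors (2.5×10^6 cells/mL) were exposed to compound for 2 h, washed, and infected with HIV-1 NL4-3 at MOI 0.02 for 2 h at 37°C. Cells were washed, resuspended in complete medium and incubated 24 h. Cells were then lysed with protease inhibitor, and intracellular p24 was quantified by ELISA.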

[2] = test system: C-X-C chemokine receptor type 4 (Homo sapiens), P61073 [D97A]; experiment: Binding affinity to CXCR4 D97A mutant (unknown origin) expresssed in CHO cells at 200 nM incubated for 30 mins by 12G5 antibody based fluorescence analysis; format: cell-based
How it was run: (§1)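 Wild-type or mutant CXCR4 cells (5×10⁵/well) incubated with single 200 nM concentration in FACS buffer (0.5% BSA, 0.05% azide in PBS) plus 12G5 anti-CD184 antibody, 30 min on ice; washed, FITC anti-mouse IgG 30 min on ice; fluorescence 485ex/528em; duplicates, ≥3 independent experiments, normalized as percent of control.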

[3] = test system: C-X-C chemokine receptor type 4 (Homo sapiens), P61073 [Y45A]; experiment: Competitive binding affinity to CXCR4 Y45A mutant (unknown origin) expressed in CHO cells at 200 nM incubated for 30 mins by 12G5 antibody based fluorescence analysis; format: cell-based; how it was run: as §1
[4] = test system: C-X-C chemokine receptor type 4 (Homo sapiens), P61073 [D262N]; experiment: Binding affinity to CXCR4 D262N mutant (unknown origin) expresssed in CHO cells at 200 nM incubated for 30 mins by 12G5 antibody based fluorescence analysis; format: cell-based; how it was run: as §1
[5] = test system: C-X-C chemokine receptor type 4 (Homo sapiens), P61073 [Y116A]; experiment: Competitive binding affinity at CXCR4 Y116A mutant (unknown origin) expressed in CHO cells at 200 nM incubated for 30 mins by 12G5 antibody based fluorescence analysis; format: cell-based; how it was run: as §1
[6] = test system: Human immunodeficiency virus 1; experiment: Antiviral activity against Human immunodeficiency virus 1 NL4-3 infected in human PBMC cells assessed as inhibition of extracellular p24 level preincubated with cells for 2 hrs followed by viral infection for 2 hrs and measured after 5 days by ELISA
[7] = test system: C-X-C chemokine receptor type 4 (Homo sapiens), P61073 [W94A]; experiment: Competitive binding affinity at CXCR4 W94A mutant (unknown origin) expressed in CHO cells at 200 nM incubated for 30 mins by 12G5 antibody based fluorescence analysis; format: cell-based; how it was run: as §1
[8] = test system: C-X-C chemokine receptor type 4 (Homo sapiens), P61073 [W195A]; experiment: Competitive binding affinity to CXCR4 W195A mutant (unknown origin) expresssed in CHO cells at 200 nM incubated for 30 mins by 12G5 antibody based fluorescence analysis; format: cell-based; how it was run: as §1
[9] = test system: C-X-C chemokine receptor type 4 (Homo sapiens), P61073 [E288Q]; experiment: Binding affinity to CXCR4 E288Q mutant (unknown origin) expresssed in CHO cells at 200 nM incubated for 30 mins by 12G5 antibody based fluorescence analysis; format: cell-based; how it was run: as §1
[10] = biological target: T1, C-X-C chemokine receptor type 4 (Homo sapiens, UniProt P61073); experiment: Competitive binding affinity to CXCR4 in human SupT1 cells incubated for 40 mins by 12G5 antibody based fluorescence analysis; format: cell-based
[11] = biological target: T1, C-X-C chemokine receptor type 4; experiment: Competitive binding affinity to CXCR4 receptor (unknown origin) expressed in CHO cells incubated for 40 mins by 12G5 antibody based fluorescence analysis; format: cell-based

T1 sequence (P61073 whole entry): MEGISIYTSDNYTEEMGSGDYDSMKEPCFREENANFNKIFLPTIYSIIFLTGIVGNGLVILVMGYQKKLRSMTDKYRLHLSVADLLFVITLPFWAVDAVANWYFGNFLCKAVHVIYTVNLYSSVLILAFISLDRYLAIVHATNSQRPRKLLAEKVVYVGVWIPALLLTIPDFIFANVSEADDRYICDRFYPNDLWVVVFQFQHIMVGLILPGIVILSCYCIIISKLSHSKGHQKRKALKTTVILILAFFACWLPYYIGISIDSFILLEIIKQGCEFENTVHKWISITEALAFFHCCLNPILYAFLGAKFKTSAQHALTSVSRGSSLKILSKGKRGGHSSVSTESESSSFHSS
Chain of C-X-C chemokine receptor type 4 (Homo sapiens), P61073 [E288Q] (P61073 whole entry E288Q): as the sequence (P61073 whole entry) above, with E288Q counted along it
Chain of C-X-C chemokine receptor type 4 (Homo sapiens), P61073 [Y116A] (P61073 whole entry Y116A): as the sequence (P61073 whole entry) above, with Y116A counted along it
Chain of C-X-C chemokine receptor type 4 (Homo sapiens), P61073 [D262N] (P61073 whole entry D262N): as the sequence (P61073 whole entry) above, with D262N counted along it
Chain of C-X-C chemokine receptor type 4 (Homo sapiens), P61073 [W94A] (P61073 whole entry W94A): as the sequence (P61073 whole entry) above, with W94A counted along it
Chain of C-X-C chemokine receptor type 4 (Homo sapiens), P61073 [Y45A] (P61073 whole entry Y45A): as the sequence (P61073 whole entry) above, with Y45A counted along it
Chain of C-X-C chemokine receptor type 4 (Homo sapiens), P61073 [W195A] (P61073 whole entry W195A): as the sequence (P61073 whole entry) above, with W195A counted along it
Chain of C-X-C chemokine receptor type 4 (Homo sapiens), P61073 [D97A] (P61073 whole entry D97A): as the sequence (P61073 whole entry) above, with D97A counted along it

Q: With `c1cc(CN2CCCNCCNCCCNCC2)ccc1CN1CCCNCCNCCCNCC1` as the molecule, how does the Activity [1] read?
A: Active

Q: Which results are given for `CC(C)C[C@@H](N)C(=O)NCC(=O)N[C@H](C)C(=O)N[C@H](CO)C(=O)N[C@H](Cc1c[nH]c2ccccc12)C(=O)N[C@H](Cc1cnc[nH]1)C(=O)N[C@H](CCCNC(=N)N)C(=O)N1CCC[C@@H]1C(=O)N[C@H](CC(=O)O)C(=O)N[C@H](CCCCN)C(N)=O` (HELM PEPTIDE1{[dL].G.[dA].[dS].[dW].[dH].[dR].[dP].[dD].[dK].[am]}$$$$V2.0)?
A: Activity [2]: inactive; Activity [3]: Active; inhibition [1]: inactive; Activity [4]: inactive; Activity [5]: Active; inhibition [6]: inactive; Activity [7]: Active; Activity [8]: inactive; Activity [9]: inactive

Q: With `CC(C)C[C@@H](N)C(=O)NCC(=O)N[C@H](C)C(=O)N[C@H](CO)C(=O)N[C@H](Cc1c[nH]c2ccccc12)C(=O)N[C@H](Cc1cnc[nH]1)C(=O)N[C@H](CCCNC(=N)N)C(=O)N1CCC[C@@H]1C(=O)N[C@H](CC(=O)O)C(=O)N[C@H](CCCCN)C(=O)N[C@H](CS)C(=O)N[C@H](CS)C(=O)N[C@H](CC(C)C)C(=O)NCC(=O)N[C@H](Cc1ccc(O)cc1)C(=O)N[C@H](CCC(N)=O)C(=O)N[C@H](CCCCN)C(=O)N[C@H](CCCNC(=N)N)C(=O)N1CCC[C@@H]1C(=O)N[C@H](CC(C)C)C(=O)N1CCC[C@@H]1C(=O)NCCCCCC(=O)N[C@@H](CCCCN)C(=O)NCC(=O)N[C@@H](CC(C)C)C(=O)N[C@@H](CC(C)C)C(=O)NCC(=O)N[C@@H](CC(C)C)C(=O)N[C@@H](CO)C(=O)N[C@@H](CCCCN)C(N)=O` as the molecule, how does the IC50 [10] read?
A: 0.147 µM

Q: `CC[C@H](C)[C@H](NC(=O)[C@H](CC(=O)O)NC(=O)CNC(=O)[C@H](CCCCN)NC(=O)[C@H](CCCNC(=N)N)NC(=O)[C@H](CCCCN)NC(=O)CCCCCN)C(=O)N[C@@H](CCCNC(=N)N)C(=O)N[C@@H](CCC(N)=O)C(=O)N[C@@H](C)C(=O)N[C@@H](Cc1cnc[nH]1)C(=O)N[C@@H](CS)C(N)=O` (HELM PEPTIDE1{[NCCCCCC(=O)[*:2]].K.R.K.G.D.I.R.Q.A.H.C.[am]}$$$$V2.0) was tested. Which IC50 [11] did it give?
A: > 50 µM

Q: And the IC50 [10]?
A: > 50 µM
